Results taken from article PMC8895471 (Oncology Letters, 2022).

What was measured:
Format in all cases: cell-based, human
AsPC-1 cells [1] = assay: Cytotoxicity / viability, XTT assay; conditions: AsPC-1, 10, 15 or 20 µM gemcitabine, 48 h
[2] = system: mutant KRAS gene expression (mRNA) in AsPC-1 cells; assay: KRAS expression profile by quantitative real-time PCR; conditions: AsPC-1, 2 µM or 4 µM PNAs, 48 h, normalised to GAPDH, n=3
AsPC-1 cells [3] = assay: Apoptosis assay using Annexin V/PI double staining; conditions: AsPC-1, 2 µM PNA, 48 h; untreated control 7%; mean of n=3
Summary of the method: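 AsPC-1 cells (5×10^5) were seeded in six-well plates and transfected the next day with PNAs using lipofectamine, then incubated for 48 h. Adherent and floating cells were harvested by trypsinization, washed, and resuspended in ice-cold binding buffer with FITC-Annexin V and PI. Cells were stained 15 min at room temperature in the dark and analysed by flow cytometry. Data are mean ± standard error, n=3.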

[4] = system: RAS protein in AsPC-1 cells; assay: Western blot analysis of RAS protein; conditions: AsPC-1, PNA-treated 48 h, band intensity of three blots
Summary of the method: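 AsPC-1 cells were treated with PNAs for 48 h, then lysed 20 min on ice in RIPA buffer with protease inhibitor and cleared at 13,000 rpm, 10 min, 4 °C. 20 µg protein per lane was resolved by SDS-PAGE and transferred by semi-dry blotting. Blots were blocked 1 h in 5% milk/TBST, probed overnight with anti-Ras antibody, then with peroxidase-conjugated secondary 1 h at room temperature. GAPDH served as reference.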

Compound	cell viability (XTT) (AsPC-1 cells [1])	effect on mutant KRAS gene expression (mRNA, RT-qPCR) [2]	apoptosis (percentage of apoptotic cells) (AsPC-1 cells [3]) [%]	RAS protein levels (western blot) [4]
Nc1ccn([C@@H]2O[C@H](CO)[C@@H](O)C2(F)F)c(=O)n1 [Gemcitabine]	total death with no dose response	–	–	–
CTACGCCATCAGCTCCA-KKK [PNA1]	–	weaker effect of PNA1 at 4 µm compared to PNA1 at 1 µM	18	decrease in total RAS protein levels
CTDCGCCDTCDGCTCCD-KKK [PNA3]	–	dose-dependent and have a significant effect	20	–
CTDCpGCCDTCpDGCTCCpD [PNA14]	–	dose-dependent and have a significant effect	20	–
